Results: ChEMBL document CHEMBL3407352, “Identification of anthranilamide derivatives as potential factor Xa inhibitors: drug design, synthesis and biological evaluation” (Eur J Med Chem, 2015)

What was measured:
[1] = molecular target: Coagulation factor X (Homo sapiens, UniProt P00742); test: Inhibition of human factor 10a using acromogenic substrate S-2222 preincubated for 30 mins before substrate addition measured after 20 mins by spectrophotometry
[2] = molecular target: Prothrombin (Homo sapiens, UniProt P00734); test: Inhibition of human thrombin using acromogenic substrate S-2238 preincubated for 30 mins before substrate addition measured after 20 mins by spectrophotometry
Procedure, shortened: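 Compounds prepared at 10 mM, serially diluted to twelve concentrations in 50 mM Tris-Cl, 100 mM NaCl, 0.1% BSA, pH 7.4; mixed with enzyme (final: human fXa 0.003 U/mL; human thrombin 0.125 U/mL), incubated 30 min at 37 °C. Reaction started with chromogenic substrate (fXa: S-2222; thrombin: S-2238), monitored continuously 20 min at 405 nm; IC50 from mean of duplicates.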

[3] = Anticoagulant activity in plasma (unknown origin) assessed as concentration required to double the time for fibrin formation; assay type: functional
Procedure, shortened: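 Clotting times in plasma on automatic coagulometer per manufacturer's instructions; increasing inhibitor concentrations or solvent added to plasma, incubated 3 min at 37 °C, clotting times compared with appropriate control plasma.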

Chain of Coagulation factor X (P00742 41-179 limits assumed): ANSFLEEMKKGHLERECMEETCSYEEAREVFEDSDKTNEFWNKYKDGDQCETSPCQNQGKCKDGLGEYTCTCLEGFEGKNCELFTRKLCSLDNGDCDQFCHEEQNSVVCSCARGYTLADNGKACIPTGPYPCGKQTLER
Chain of Coagulation factor X (P00742 235-488 limits assumed): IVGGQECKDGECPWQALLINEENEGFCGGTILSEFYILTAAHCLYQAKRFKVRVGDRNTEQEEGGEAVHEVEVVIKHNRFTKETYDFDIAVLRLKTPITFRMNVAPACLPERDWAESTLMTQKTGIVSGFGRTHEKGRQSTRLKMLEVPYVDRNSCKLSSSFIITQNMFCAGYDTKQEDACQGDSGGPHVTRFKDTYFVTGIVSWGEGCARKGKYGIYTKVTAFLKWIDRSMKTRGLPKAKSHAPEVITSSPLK

| Structure (SMILES) | IC50 [1] [nM] | other results |
| --- | --- | --- |
| C[C@@H](C(=O)N1CCOCC1)N1CC[C@H](NS(=O)(=O)C2=Nc3ccc(Cl)cc3C2)C1=O |  | Ki [1]: 90 nM |
| COc1ccc(NC(=O)C(=O)Nc2ccccc2)c(C(=O)Nc2ccc(N3CCOCC3=O)cc2)c1 | 1120 |  |
| COc1ccc(NC(=O)C(=O)Nc2ccccc2Cl)c(C(=O)Nc2ccc(N3CCOCC3=O)cc2)c1 | 798 |  |
| COc1ccc(NC(=O)C(=O)Nc2cccc(Cl)c2)c(C(=O)Nc2ccc(N3CCOCC3=O)cc2)c1 | 621 |  |
| COc1ccc(NC(=O)C(=O)Nc2ccc(F)cc2)c(C(=O)Nc2ccc(N3CCOCC3=O)cc2)c1 | 678 |  |
| COc1ccc(NC(=O)C(=O)Nc2ccccc2OC)c(C(=O)Nc2ccc(N3CCOCC3=O)cc2)c1 | 828 |  |
| COc1ccc(NC(=O)C(=O)Nc2ccc(OC)cc2C(=O)Nc2ccc(N3CCOCC3=O)cc2)cc1 | 612 |  |
| COc1ccc(NC(=O)c2ccc(C(=N)N(C)C)cc2)c(C(=O)Nc2ccc(Cl)cn2)c1 [BETRIXABAN] |  | IC50 [2]: 18000 nM; Activity [3]: 2.4 µM |

Further lines, with some results ahead:

| IC50 [1] [nM] | Structure (SMILES) | other results |
| --- | --- | --- |
| 27 | CN1CCC2N=C(C(=O)N[C@@H]3CCCC[C@@H]3CNC(=O)c3ccc(Cl)s3)SC2C1 (stereo partly drawn) |  |
| 298 | COc1ccc(NC(=O)C(=O)Nc2ccc(Cl)cn2)c(C(=O)Nc2ccc(N3CCOCC3=O)cc2)c1 |  |
| 452 | COc1ccc(NC(=O)C(=O)Nc2ccc(Cl)cc2)c(C(=O)Nc2ccc(N3CCOCC3=O)cc2)c1 |  |
| 521 | COc1ccc(NC(=O)c2ccccc2)c(C(=O)Nc2ccc(N3CCCCC3=O)cc2)c1 |  |
| 23 | COc1ccc(NC(=O)c2ccc(Cl)cc2)c(C(=O)Nc2ccc(N3CCCCC3=O)cc2)c1 | IC50 [2]: 48000 nM; Activity [3]: 8.7 µM |
| 183 | COc1ccc(NC(=O)c2cccc(Cl)c2)c(C(=O)Nc2ccc(N3CCCCC3=O)cc2)c1 |  |
| 378 | COc1cccc(C(=O)Nc2ccc(OC)cc2C(=O)Nc2ccc(N3CCCCC3=O)cc2)c1 |  |
